From ChEMBL document CHEMBL1165943, “Design and synthesis of new anticancer pyrimidines with multiple-kinase inhibitory effect” (Bioorg Med Chem, 2010)

Experiments:
[1] = molecular target: Vascular endothelial growth factor receptor 2 (Homo sapiens) (UniProt P35968); assay: Inhibition of KDR at 10 uM by HotSpot assay
[2] = molecular target: Serine/threonine-protein kinase PAK 2 (Homo sapiens) (UniProt Q13177); assay: Inhibition of PAK2 at 10 uM by HotSpot assay
[3] = molecular target: Calcium/calmodulin-dependent protein kinase type II subunit beta (Homo sapiens) (UniProt Q13554); assay: Inhibition of CAMK2B at 10 uM by HotSpot assay
[4] = molecular target: Aurora kinase A (Homo sapiens) (UniProt O14965); assay: Inhibition of Aurora A at 10 uM by HotSpot assay
[5] = molecular target: [Pyruvate dehydrogenase (acetyl-transferring)] kinase isozyme 1, mitochondrial (Homo sapiens) (UniProt Q15118); assay: Inhibition of PDK1 at 10 uM by HotSpot assay
[6] = molecular target: Rho-associated protein kinase 1 (Homo sapiens) (UniProt Q13464); assay: Inhibition of ROCK1 at 10 uM by HotSpot assay
[7] = molecular target: Protein-tyrosine kinase 2-beta (Homo sapiens) (UniProt Q14289); assay: Inhibition of PTK2B at 10 uM by HotSpot assay
Chain of Protein-tyrosine kinase 2-beta (Homo sapiens) (Q14289 whole entry, looked up): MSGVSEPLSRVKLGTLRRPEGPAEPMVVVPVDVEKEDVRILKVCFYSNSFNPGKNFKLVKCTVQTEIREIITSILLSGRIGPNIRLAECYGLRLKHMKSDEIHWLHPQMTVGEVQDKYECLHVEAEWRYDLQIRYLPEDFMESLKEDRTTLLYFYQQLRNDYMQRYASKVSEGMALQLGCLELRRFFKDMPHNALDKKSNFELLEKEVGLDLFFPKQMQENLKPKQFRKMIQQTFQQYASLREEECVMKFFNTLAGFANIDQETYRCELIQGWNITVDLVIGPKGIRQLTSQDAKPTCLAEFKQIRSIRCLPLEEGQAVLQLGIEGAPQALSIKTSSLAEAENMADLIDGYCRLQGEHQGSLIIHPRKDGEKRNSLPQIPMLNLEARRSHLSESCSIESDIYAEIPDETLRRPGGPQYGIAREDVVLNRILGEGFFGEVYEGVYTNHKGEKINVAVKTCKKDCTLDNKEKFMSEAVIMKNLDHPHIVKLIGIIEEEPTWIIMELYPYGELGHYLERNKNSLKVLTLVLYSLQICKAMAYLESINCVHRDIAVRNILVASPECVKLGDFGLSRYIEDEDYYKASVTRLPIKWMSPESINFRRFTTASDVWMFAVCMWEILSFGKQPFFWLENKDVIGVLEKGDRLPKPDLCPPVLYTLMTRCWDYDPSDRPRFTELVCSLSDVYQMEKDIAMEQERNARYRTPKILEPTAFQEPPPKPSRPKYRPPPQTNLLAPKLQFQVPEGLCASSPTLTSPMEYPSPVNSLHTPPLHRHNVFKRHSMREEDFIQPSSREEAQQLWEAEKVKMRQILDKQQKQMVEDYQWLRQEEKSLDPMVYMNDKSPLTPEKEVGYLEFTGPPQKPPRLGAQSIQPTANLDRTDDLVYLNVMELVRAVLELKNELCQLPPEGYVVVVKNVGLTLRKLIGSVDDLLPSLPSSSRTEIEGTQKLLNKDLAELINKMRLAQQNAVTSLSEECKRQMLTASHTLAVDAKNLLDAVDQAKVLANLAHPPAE

[8] = molecular target: Proto-oncogene tyrosine-protein kinase Src (Homo sapiens) (UniProt P12931); assay: Inhibition of c-SRC at 10 uM by HotSpot assay
Chain of Proto-oncogene tyrosine-protein kinase Src (Homo sapiens) (P12931 2-536 limits assumed): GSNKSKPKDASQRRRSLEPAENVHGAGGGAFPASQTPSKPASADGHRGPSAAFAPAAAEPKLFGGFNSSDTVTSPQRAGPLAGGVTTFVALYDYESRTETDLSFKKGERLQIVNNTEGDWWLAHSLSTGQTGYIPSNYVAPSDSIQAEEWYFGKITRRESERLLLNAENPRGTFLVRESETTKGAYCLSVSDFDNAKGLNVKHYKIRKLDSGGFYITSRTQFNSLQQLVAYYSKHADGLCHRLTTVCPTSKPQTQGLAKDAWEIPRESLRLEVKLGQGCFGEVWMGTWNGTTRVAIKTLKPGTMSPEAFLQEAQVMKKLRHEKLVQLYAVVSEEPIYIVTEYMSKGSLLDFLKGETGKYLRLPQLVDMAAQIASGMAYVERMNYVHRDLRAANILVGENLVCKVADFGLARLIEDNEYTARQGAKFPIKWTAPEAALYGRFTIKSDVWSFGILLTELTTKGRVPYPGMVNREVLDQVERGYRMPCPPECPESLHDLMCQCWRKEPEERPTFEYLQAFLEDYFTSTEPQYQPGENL

[9] = molecular target: Proto-oncogene tyrosine-protein kinase ROS (Homo sapiens) (UniProt P08922); assay: Inhibition of ROS at 10 uM by HotSpot assay
[10] = molecular target: Mast/stem cell growth factor receptor Kit (Homo sapiens) (UniProt P10721); assay: Inhibition of c-Kit at 10 uM by HotSpot assay
[11] = molecular target: Dual specificity mitogen-activated protein kinase kinase 1 (Homo sapiens) (UniProt Q02750); assay: Inhibition of MEK1 at 10 uM by HotSpot assay
[12] = molecular target: High affinity nerve growth factor receptor (Homo sapiens) (UniProt P04629); assay: Inhibition of NTRK1 at 10 uM by HotSpot assay
Chain of High affinity nerve growth factor receptor (Homo sapiens) (P04629 33-796 limits assumed): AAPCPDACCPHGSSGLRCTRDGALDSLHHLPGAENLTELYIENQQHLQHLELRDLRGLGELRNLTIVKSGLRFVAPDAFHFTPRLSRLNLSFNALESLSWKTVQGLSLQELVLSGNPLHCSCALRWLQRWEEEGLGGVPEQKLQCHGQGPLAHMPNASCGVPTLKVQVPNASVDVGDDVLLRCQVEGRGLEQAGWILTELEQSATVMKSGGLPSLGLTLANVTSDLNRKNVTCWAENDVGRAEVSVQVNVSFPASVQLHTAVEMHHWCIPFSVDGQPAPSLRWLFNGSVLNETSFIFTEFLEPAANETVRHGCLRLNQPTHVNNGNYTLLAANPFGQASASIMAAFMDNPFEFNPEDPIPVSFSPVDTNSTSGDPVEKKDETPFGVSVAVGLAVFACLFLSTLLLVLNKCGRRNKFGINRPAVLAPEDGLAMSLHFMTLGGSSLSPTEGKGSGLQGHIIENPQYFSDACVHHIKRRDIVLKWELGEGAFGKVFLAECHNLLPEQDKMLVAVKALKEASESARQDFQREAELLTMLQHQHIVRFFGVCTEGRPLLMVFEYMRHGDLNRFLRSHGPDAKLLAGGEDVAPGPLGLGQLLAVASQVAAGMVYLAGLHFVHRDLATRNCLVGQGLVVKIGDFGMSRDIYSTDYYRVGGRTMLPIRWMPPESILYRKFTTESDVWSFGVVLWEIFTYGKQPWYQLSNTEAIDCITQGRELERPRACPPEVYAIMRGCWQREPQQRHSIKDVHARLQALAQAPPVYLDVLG

[13] = molecular target: RAF proto-oncogene serine/threonine-protein kinase (Homo sapiens) (UniProt P04049); assay: Inhibition of RAF1 at 10 uM by HotSpot assay
[14] = molecular target: Tyrosine-protein kinase SYK (Homo sapiens) (UniProt P43405); assay: Inhibition of SYK at 10 uM by HotSpot assay
[15] = molecular target: Epidermal growth factor receptor (Homo sapiens) (UniProt P00533); assay: Inhibition of EGFR at 10 uM by HotSpot assay
Chain of Epidermal growth factor receptor (Homo sapiens) (P00533 whole entry): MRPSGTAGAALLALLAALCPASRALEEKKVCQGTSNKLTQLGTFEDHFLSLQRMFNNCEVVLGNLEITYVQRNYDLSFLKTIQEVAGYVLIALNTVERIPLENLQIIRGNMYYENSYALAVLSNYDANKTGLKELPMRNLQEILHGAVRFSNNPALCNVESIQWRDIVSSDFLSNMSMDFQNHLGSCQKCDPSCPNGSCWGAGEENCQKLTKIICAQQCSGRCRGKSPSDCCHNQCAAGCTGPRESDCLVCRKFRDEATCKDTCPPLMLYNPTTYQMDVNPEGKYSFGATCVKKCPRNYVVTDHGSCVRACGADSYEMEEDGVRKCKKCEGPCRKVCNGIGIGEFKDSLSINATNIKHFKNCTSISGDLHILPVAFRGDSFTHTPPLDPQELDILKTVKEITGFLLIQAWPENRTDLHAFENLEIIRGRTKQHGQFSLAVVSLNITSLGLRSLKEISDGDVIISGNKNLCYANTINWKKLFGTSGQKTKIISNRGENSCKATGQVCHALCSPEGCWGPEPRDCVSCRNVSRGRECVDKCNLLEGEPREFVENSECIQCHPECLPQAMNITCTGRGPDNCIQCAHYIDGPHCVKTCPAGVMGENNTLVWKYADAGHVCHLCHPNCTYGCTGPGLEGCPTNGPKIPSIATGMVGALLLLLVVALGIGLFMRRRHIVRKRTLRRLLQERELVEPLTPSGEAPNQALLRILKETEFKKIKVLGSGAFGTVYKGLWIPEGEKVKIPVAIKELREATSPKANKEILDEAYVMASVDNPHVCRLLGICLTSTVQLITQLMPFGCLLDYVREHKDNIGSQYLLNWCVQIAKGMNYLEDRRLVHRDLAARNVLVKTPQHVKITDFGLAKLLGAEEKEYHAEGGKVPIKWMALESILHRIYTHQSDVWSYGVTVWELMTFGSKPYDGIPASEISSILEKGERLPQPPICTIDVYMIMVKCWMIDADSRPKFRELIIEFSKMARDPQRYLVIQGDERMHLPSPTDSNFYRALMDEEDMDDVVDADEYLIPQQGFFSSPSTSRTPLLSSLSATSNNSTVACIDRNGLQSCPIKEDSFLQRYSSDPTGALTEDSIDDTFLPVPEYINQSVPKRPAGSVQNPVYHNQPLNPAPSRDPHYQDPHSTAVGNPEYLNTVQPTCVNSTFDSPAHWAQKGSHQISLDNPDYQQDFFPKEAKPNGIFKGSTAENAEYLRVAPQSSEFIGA

[16] = molecular target: Serine/threonine-protein kinase PLK1 (Homo sapiens) (UniProt P53350); assay: Inhibition of PLK1 at 10 uM by HotSpot assay
[17] = molecular target: Serine/threonine-protein kinase mTOR (Homo sapiens) (UniProt P42345); assay: Inhibition of mTOR at 10 uM by HotSpot assay
HCC 2998 = assay: Cytotoxicity against human HCC2998 cells assessed as cell growth at 10 uM after 48 hrs by sulforhodamine B assay; format: functional; conditions: HCC 2998, 48 h, read-out: Activity
SK-MEL-28 [18] = assay: Cytotoxicity against human SK-MEL-28 cells assessed as cell growth at 100 nM after 48 hrs by sulforhodamine B assay; format: functional; conditions: SK-MEL-28, 48 h, read-out: Activity
CCRF-CEM [19] = assay: Cytotoxicity against human CCRF-CEM cells assessed as cell growth at 10 uM after 48 hrs by sulforhodamine B assay; format: functional; conditions: read-out: Activity
MCF7 [20] = assay: Growth inhibition of human MCF7 cells after 48 hrs by sulforhodamine B assay; format: functional; conditions: MCF7, 48 h
Method in brief: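 Cells grown in RPMI 1640 with 5% FBS and 2 mM L-glutamine, seeded at 5,000–40,000 cells/well according to doubling time. After 24 h, time-zero plates are TCA-fixed. Five concentrations (10-fold or ½log dilutions, DMSO stocks) are applied for 48 h at 37 °C, 5% CO₂. Cells are TCA-fixed, SRB-stained and read at 515 nm. IC₅₀ is taken from [(Ti−Tz)/(C−Tz)]×100 = 50.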

[21] = Cytotoxicity against human RPMI8266 cells assessed as cell growth at 0.001 uM after 48 hrs by sulforhodamine B assay; format: functional; conditions: read-out: Activity
[22] = Cytotoxicity against human RPMI8266 cells assessed as cell growth at 1 uM after 48 hrs by sulforhodamine B assay; format: functional; conditions: read-out: Activity
NCI-H226 [23] = assay: Cytotoxicity against human NCI-H226 cells assessed as cell growth at 1 uM after 48 hrs by sulforhodamine B assay; format: functional; conditions: NCI-H226, 48 h, read-out: Activity
SK-MEL-28 [24] = assay: Cytotoxicity against human SK-MEL-28 cells assessed as cell growth at 0.01 uM after 48 hrs by sulforhodamine B assay; format: functional; conditions: SK-MEL-28, 48 h, read-out: Activity
SK-MEL-28 [25] = assay: Cytotoxicity against human SK-MEL-28 cells assessed as cell growth at 1 uM after 48 hrs by sulforhodamine B assay; format: functional; conditions: SK-MEL-28, 48 h, read-out: Activity
RXF 393 = assay: Cytotoxicity against human RXF393 cells assessed as cell growth at 0.001 uM after 48 hrs by sulforhodamine B assay; format: functional; conditions: RXF 393, 48 h, read-out: Activity
CCRF-CEM [26] = assay: Cytotoxicity against human CCRF-CEM cells assessed as cell growth at 0.001 uM after 48 hrs by sulforhodamine B assay; format: functional; conditions: read-out: Activity
MCF7 [27] = assay: Cytotoxicity against human MCF7 cells assessed as cell growth at 0.01 uM after 48 hrs by sulforhodamine B assay; format: functional; conditions: MCF7, 48 h, read-out: Activity
PC-3 = assay: Growth inhibition of human PC3 cells after 48 hrs by sulforhodamine B assay; format: functional, cell-based
CCRF-CEM [28] = assay: Growth inhibition of human CCRF-CEM cells after 48 hrs by sulforhodamine B assay; format: functional
Method in brief: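 Five-dose SRB assay. Cells in RPMI 1640 with 5% FBS and 2 mM L-glutamine were seeded at 5,000–40,000 cells/well, with a TCA-fixed time-zero plate (Tz) taken at 24 h. Compound stocks were in DMSO, serially diluted 10-fold or ½-log to five concentrations, and incubated 48 h at 37 °C. Plates were stained with SRB and read at 515 nm. IC₅₀ was taken where [(Ti−Tz)/(C−Tz)]×100 = 50.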

HL-60(TB) = assay: Cytotoxicity against human HL-60(TB) cells assessed as cell growth at 10 uM after 48 hrs by sulforhodamine B assay; format: functional; conditions: HL-60, 48 h, read-out: Activity
Method in brief: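 Five-concentration HL-60(TB) test in RPMI 1640 with 5% FBS and 2 mM L-glutamine. Cells are plated at 5,000–40,000/well and a TCA-fixed time-zero plate is read at drug addition after 24 h. Drug is dissolved in DMSO and given as five 10-fold or ½log dilutions for 48 h at 37 °C, 5% CO2. Settled cells are fixed with TCA, stained with SRB and read at 515 nm.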

NCI-H226 [29] = assay: Cytotoxicity against human NCI-H226 cells assessed as cell growth at 0.01 uM after 48 hrs by sulforhodamine B assay; format: functional; conditions: NCI-H226, 48 h, read-out: Activity
[30] = read-out: LC50 (the source's name)

Chain of Vascular endothelial growth factor receptor 2 (Homo sapiens) (P35968 whole entry): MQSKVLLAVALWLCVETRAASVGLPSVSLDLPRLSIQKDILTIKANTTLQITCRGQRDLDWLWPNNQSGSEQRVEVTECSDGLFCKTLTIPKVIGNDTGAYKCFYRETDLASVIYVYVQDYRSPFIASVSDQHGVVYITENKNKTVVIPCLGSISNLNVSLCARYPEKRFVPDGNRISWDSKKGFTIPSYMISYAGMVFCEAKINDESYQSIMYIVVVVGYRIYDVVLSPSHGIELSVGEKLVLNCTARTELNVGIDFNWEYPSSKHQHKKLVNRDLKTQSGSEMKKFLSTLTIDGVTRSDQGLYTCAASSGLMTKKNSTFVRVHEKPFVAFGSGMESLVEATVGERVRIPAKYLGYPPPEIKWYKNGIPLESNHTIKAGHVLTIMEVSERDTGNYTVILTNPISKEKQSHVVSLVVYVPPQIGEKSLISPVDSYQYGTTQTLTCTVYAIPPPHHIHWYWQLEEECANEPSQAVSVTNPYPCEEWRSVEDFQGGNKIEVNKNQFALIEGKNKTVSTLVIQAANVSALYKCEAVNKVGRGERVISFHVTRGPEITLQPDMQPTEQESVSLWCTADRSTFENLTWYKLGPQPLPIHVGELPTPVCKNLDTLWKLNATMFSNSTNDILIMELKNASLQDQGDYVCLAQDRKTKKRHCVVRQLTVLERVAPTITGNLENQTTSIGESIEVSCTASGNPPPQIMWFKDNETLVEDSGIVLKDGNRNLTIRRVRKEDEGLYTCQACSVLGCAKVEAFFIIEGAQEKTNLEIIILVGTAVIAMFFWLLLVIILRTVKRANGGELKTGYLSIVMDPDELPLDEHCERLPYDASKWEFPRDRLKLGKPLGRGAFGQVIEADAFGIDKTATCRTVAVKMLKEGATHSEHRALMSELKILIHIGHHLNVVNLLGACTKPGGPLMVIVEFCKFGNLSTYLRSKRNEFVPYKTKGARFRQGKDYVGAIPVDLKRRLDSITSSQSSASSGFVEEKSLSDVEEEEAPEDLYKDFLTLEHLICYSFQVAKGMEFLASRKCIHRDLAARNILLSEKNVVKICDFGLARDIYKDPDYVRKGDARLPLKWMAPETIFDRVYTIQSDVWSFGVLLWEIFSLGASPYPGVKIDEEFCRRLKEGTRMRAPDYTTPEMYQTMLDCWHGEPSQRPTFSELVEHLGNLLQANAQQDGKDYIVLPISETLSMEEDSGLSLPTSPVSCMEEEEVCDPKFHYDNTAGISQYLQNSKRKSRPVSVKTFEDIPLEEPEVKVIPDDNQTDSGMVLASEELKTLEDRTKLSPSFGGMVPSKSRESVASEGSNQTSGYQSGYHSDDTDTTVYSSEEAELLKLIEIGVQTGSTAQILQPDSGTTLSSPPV

CC(=O)Nc1cccc(-c2ccc(-c3ccnc(NC(=O)Nc4cc(C(F)(F)F)cc(C(F)(F)F)c4)n3)cn2)c1.Cl
inhibition [1]: 50%
inhibition [2]: < 50%
inhibition [3]: < 50%
inhibition [4]: 60%
inhibition [5]: < 50%
inhibition [6]: < 50%
inhibition [7]: < 50%
inhibition [8]: 60%
inhibition [9]: < 50%
inhibition [10]: < 50%
inhibition [11]: < 50%
inhibition [12]: < 50%
inhibition [13]: < 50%
inhibition [14]: < 50%
inhibition [15]: < 50%
inhibition [16]: < 50%
inhibition [17]: < 50%

CC(=O)c1ccccc1-c1ccc(-c2ccnc(NC(=O)Nc3cc(N4CCOCC4)cc(C(F)(F)F)c3)n2)cn1
growth at 10 µM (HCC 2998): 135%
growth at 0.1 µM (SK-MEL-28 [18]): 92%
growth at 10 µM (CCRF-CEM [19]): 97%
GI50 (MCF7 [20]): > 100 µM
TGI (MCF7 [20]): > 100 µM
CC50 (MCF7 [20]; [30]): > 100 µM
growth at 0.001 µM [21]: 101%
growth at 1 µM [22]: 78%
growth at 1 µM (NCI-H226 [23]): 53%
growth at 0.01 µM (SK-MEL-28 [24]): 107%
growth at 1 µM (SK-MEL-28 [25]): 4%
growth at 0.001 µM (RXF 393): 101%
growth at 0.001 µM (CCRF-CEM [26]): 98%
growth at 0.01 µM (MCF7 [27]): 101%
GI50 (PC-3; Homo sapiens, PC-3, 48 h): > 100 µM
IC50 (PC-3; pc-3): Not Active
GI50 (CCRF-CEM [28]): > 100 µM
TGI (CCRF-CEM [28]): > 100 µM
CC50 (CCRF-CEM [28]; [30]): > 100 µM
growth at 10 µM (HL-60(TB)): 107%
growth at 0.01 µM (NCI-H226 [29]): 108%
